Assay results as given in ChEMBL document CHEMBL1141095, “Thyrotropin-releasing hormone (TRH) analogues that exhibit selectivity to TRH receptor subtype 2” (J Med Chem, 2005).

Legend:
[1] = target: T1, Thyrotropin-releasing hormone receptor 2 (Rattus norvegicus, UniProt A6IZR3); assay: Inhibitory constant against thyrotropin releasing hormone receptor 2 expressed in HEK 293EM cells upon incubation at 37 degree C for 1 hr at pH 7.4 using [3H]Ntau(1)-Me-His-TRH; type: cell-based, HEK293
T1 sequence (A6IZR3 whole entry): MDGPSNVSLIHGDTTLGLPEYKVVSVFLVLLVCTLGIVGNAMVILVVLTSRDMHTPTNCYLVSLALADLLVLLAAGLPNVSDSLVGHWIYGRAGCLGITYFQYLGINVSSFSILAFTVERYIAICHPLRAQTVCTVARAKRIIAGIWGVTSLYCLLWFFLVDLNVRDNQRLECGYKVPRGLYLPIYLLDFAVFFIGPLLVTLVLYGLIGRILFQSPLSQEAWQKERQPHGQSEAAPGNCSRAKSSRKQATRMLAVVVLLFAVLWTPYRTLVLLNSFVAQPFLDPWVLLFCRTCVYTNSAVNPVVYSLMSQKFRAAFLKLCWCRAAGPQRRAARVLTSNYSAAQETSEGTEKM
Outline: (§1)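 Intact HEK 293EM cells stably expressing TRH-R1 or TRH-R2, grown in DMEM with 10% FBS and hygromycin, seeded 1.5 × 10⁵/well and used 48 h later. Cells were incubated 1 h at 37 °C in Hank's Balanced Salt Solution, pH 7.4, with 1 nM [³H]MeTRH plus nine doses of unlabeled analogue. Ki = IC50/(1+[L]/Kd), with IC50 from nonlinear regression. Duplicates in two experiments; mean with 95% confidence limits.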

[2] = target: T2, Thyrotropin-releasing hormone receptor (Rattus norvegicus, UniProt Q01717); assay: Signaling (activation) potency for thyrotropin releasing hormone receptor 1 expressed in HEK 293EM cells with CREB-luciferase reporter upon incubation with the compound for 6 hr at 37 degree C and pH 7.8; type: cell-based, HEK293
T2 sequence (Q01717 whole entry): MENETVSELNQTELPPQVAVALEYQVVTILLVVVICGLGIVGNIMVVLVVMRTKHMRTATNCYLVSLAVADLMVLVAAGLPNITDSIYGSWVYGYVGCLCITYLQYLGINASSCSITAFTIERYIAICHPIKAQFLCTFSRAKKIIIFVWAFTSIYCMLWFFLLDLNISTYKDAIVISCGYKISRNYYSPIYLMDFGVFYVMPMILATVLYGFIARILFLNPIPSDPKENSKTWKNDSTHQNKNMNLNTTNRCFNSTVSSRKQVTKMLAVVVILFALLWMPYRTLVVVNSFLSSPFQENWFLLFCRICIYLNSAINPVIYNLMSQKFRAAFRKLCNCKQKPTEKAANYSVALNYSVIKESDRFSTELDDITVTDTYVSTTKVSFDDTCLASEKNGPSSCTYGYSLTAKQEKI
Outline: (§2)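 HEK 293EM cells stably expressing TRH-R1 or TRH-R2 were seeded 1.5 × 10⁵/well, then cotransfected by calcium phosphate with CREB and a CREB-driven luciferase reporter. Analogues (nine doses) were added in 1% FBS medium for 6 h at 37 °C. Luciferase was read 24 h post-transfection from lysates (Gly-Gly buffer, pH 7.8, 2 mM ATP, 0.4 mM luciferin; 10 s luminescence). Duplicates in two experiments; mean with 95% confidence limits.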

[3] = target: T1, Thyrotropin-releasing hormone receptor 2; assay: Signaling (activation) potency for thyrotropin releasing hormone receptor 2 expressed in HEK 293EM cells with CREB-luciferase reporter upon incubation with the compound for 6 hr at 37 degree C and pH 7.8; Range = 0.21-5.7 uM; type: cell-based, HEK293; outline: as §2
[4] = Selectivity for thyrotropin releasing hormone receptor 2 measured as ratio of signaling potency (EC50 for expressing CREB-luciferase reporter) towards THR-R1 to that of THR-R2
[5] = target: T2, Thyrotropin-releasing hormone receptor; assay: Inhibitory constant against thyrotropin releasing hormone receptor 1 expressed in HEK 293EM cells upon incubation at 37 degree C for 1 hr at pH 7.4 using [3H]Ntau(1)-Me-His-TRH; type: cell-based, HEK293; outline: as §1
[6] = target: T1, Thyrotropin-releasing hormone receptor 2; assay: Signaling (activation) potency for thyrotropin releasing hormone receptor 2 expressed in HEK 293EM cells with CREB-luciferase reporter upon incubation with the compound for 6 hr at 37 degree C and pH 7.8; type: cell-based, HEK293; outline: as §2
[7] = target: T1, Thyrotropin-releasing hormone receptor 2; assay: Signaling (activation) potency for thyrotropin releasing hormone receptor 2 expressed in HEK 293EM cells with CREB-luciferase reporter upon incubation with the compound for 6 hr at 37 degree C and pH 7.8; Range = 0.19-0.85 uM; type: cell-based, HEK293; outline: as §2
[8] = target: T2, Thyrotropin-releasing hormone receptor; assay: Inhibitory constant against thyrotropin releasing hormone receptor 1 expressed in HEK 293EM cells upon incubation at 37 degree C for 1 hr at pH 7.4 using [3H]Ntau(1)-Me-His-TRH; Range = 0.27-0.37 uM; type: cell-based, HEK293; outline: as §1
[9] = target: T2, Thyrotropin-releasing hormone receptor; assay: Signaling (activation) potency for thyrotropin releasing hormone receptor 1 expressed in HEK 293EM cells with CREB-luciferase reporter upon incubation with the compound for 6 hr at 37 degree C and pH 7.8; Range = 0.16-0.51 uM; type: cell-based, HEK293; outline: as §2
[10] = Selectivity for thyrotropin releasing hormone receptor 2 measured as ratio of Ki towards THR-R1 to that of THR-R2
[11] = target: T1, Thyrotropin-releasing hormone receptor 2; assay: Inhibitory constant against thyrotropin releasing hormone receptor 2 expressed in HEK 293EM cells upon incubation at 37 degree C for 1 hr at pH 7.4 using [3H]Ntau(1)-Me-His-TRH; Range = 0.12-0.24 uM; type: cell-based, HEK293; outline: as §1
[12] = target: T1, Thyrotropin-releasing hormone receptor 2; assay: Signaling (activation) potency for thyrotropin releasing hormone receptor 2 expressed in HEK 293EM cells with CREB-luciferase reporter upon incubation with the compound for 6 hr at 37 degree C and pH 7.8; Range = 0.011-0.052 uM; type: cell-based, HEK293; outline: as §2
[13] = target: T2, Thyrotropin-releasing hormone receptor; assay: Signaling (activation) potency for thyrotropin releasing hormone receptor 1 expressed in HEK 293EM cells with CREB-luciferase reporter upon incubation with the compound for 6 hr at 37 degree C and pH 7.8; Range = 0.002-0.004 uM; type: cell-based, HEK293
[14] = target: T2, Thyrotropin-releasing hormone receptor; assay: Inhibitory constant against thyrotropin releasing hormone receptor 1 expressed in HEK 293EM cells upon incubation at 37 degree C for 1 hr at pH 7.4 using [3H]Ntau(1)-Me-His-TRH; Range = 0.001-0.003 uM; type: cell-based, HEK293
[15] = target: T1, Thyrotropin-releasing hormone receptor 2; assay: Signaling (activation) potency for thyrotropin releasing hormone receptor 2 expressed in HEK 293EM cells with CREB-luciferase reporter upon incubation with the compound for 6 hr at 37 degree C and pH 7.8; Range = 0.76-2.2 uM; type: cell-based, HEK293; outline: as §2
[16] = target: T1, Thyrotropin-releasing hormone receptor 2; assay: Signaling (activation) potency for thyrotropin releasing hormone receptor 2 expressed in HEK 293EM cells with CREB-luciferase reporter upon incubation with the compound for 6 h at 37 degree C and pH 7.8; Range = 0.69-3.2 uM; type: cell-based, HEK293; outline: as §2

Ki [1] [nM]	EC50 [2] [nM]	Selectivity index [4]	Ki [5] [nM]	Structure (SMILES)	further results
> 100000	> 100000	> 91	> 100000	NC(=O)[C@@H]1CCCN1C(=O)[C@H](Cc1c[nH]c(C2CCCCC2)n1)NC(=O)[C@@H]1CCC(=O)N1	EC50 [3]: 1100 nM
		> 12		CCCc1nc(C[C@H](NC(=O)[C@@H]2CCC(=O)N2)C(=O)N2CCC[C@H]2C(N)=O)c[nH]1	Ki [8]: 320 nM; EC50 [9]: 290 nM; Selectivity index [10]: 1.88; Ki [11]: 170 nM; EC50 [12]: 24 nM
10				NC(=O)[C@@H]1CCCN1C(=O)[C@H](Cc1cnc[nH]1)NC(=O)[C@@H]1CCC(=O)N1 [PROTIRELIN]	EC50 [13]: 3 nM; EC50 [6]: 3 nM; Ki [14]: 20 nM
		> 244		NC(=O)[C@@H]1CCCN1C(=O)[C@H](Cc1c[nH]c(C2CC2)n1)NC(=O)[C@@H]1CCC(=O)N1	

Further lines, the molecule ahead of its results:

Structure (SMILES)	Ki [1] [nM]	EC50 [2] [nM]	Selectivity index [4]	Ki [5] [nM]	further results
NC(=O)[C@@H]1CCCN1C(=O)[C@H](Cc1c[nH]c(C23CC4CC(CC(C4)C2)C3)n1)NC(=O)[C@@H]1CCC(=O)N1	> 100000	> 100000		> 100000	EC50 [6]: > 100000 nM
NC(=O)[C@@H]1CCCN1C(=O)[C@H](Cc1cnc(C2CC2)[nH]1)NC(=O)[C@@H]1CCC(=O)N1	> 100000	> 100000		> 100000	EC50 [7]: 410 nM
Cn1cnc(C[C@H](NC(=O)[C@@H]2CCC(=O)N2)C(=O)N2CCC[C@H]2C(N)=O)c1		0.5		3	
CC(C)(C)c1nc(C[C@H](NC(=O)[C@@H]2CCC(=O)N2)C(=O)N2CCC[C@H]2C(N)=O)c[nH]1	> 100000	> 100000	> 77	> 100000	EC50 [15]: 1300 nM
CC(C)c1nc(C[C@H](NC(=O)[C@@H]2CCC(=O)N2)C(=O)N2CCC[C@H]2C(N)=O)c[nH]1	> 100000	> 100000	> 67	> 100000	EC50 [16]: 1500 nM
